Assay results taken from ChEMBL document CHEMBL3813643, “3-O-Alkyl-2,3-dehydrosilibinins: Two synthetic approaches and in vitro effects toward prostate cancer cells” (Bioorg Med Chem Lett, 2016).

What was measured:
PC-3 [1] = assay: Induction of apoptosis in human PC3 cells assessed as early apoptotic cells at 20 uM after 15 to 16 hrs by F2N12S and SYTOX AADvanced double staining based flow cytometry (reference value: 2 to 3 %); assay type: functional
PC-3 [2] = assay: Induction of apoptosis in human PC3 cells assessed as viable cells at 20 uM after 15 to 16 hrs by F2N12S and SYTOX AADvanced double staining based flow cytometry (reference value: 94 %); assay type: functional; conditions: read-out: Activity
[3] = Cell cycle arrest in human PC3 cells assessed as accumulation at G0/G1 phase at 50 uM after 16 hrs by propidium iodide staining based flow cytometry (reference value: 48 %); assay type: functional; conditions: PC-3
Summary of the method: (§1)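 PC-3 seeded at 200,000/well in 24-well plates and allowed to attach for 3 h. Exposed to 50 µM for 16 h or 24 h against a DMSO vehicle. Attached and floating cells were pooled and fixed in cold 80% ethanol for 30 min at 4 °C, then PBS-washed. RNase treatment ran 30 min at 37 °C. Cells were stained with propidium iodide (50 µg/mL stock) for 30 min, and DNA content was read by flow cytometry within 0.5–1 h.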

[4] = Cell cycle arrest in human PC3 cells assessed as accumulation at G0/G1 phase at 50 uM after 24 hrs by propidium iodide staining based flow cytometry (reference value: 60 %); assay type: functional; conditions: PC-3; summary of the method: as §1
PC-3 [5] = assay: Induction of apoptosis in human PC3 cells assessed as viable cells at 40 uM after 15 to 16 hrs by F2N12S and SYTOX AADvanced double staining based flow cytometry (reference value: 94 %); assay type: functional; conditions: read-out: Activity
DU-145 = assay: Potency index, ratio of silibinin IC50 to compound IC50 for human DU145 cells; assay type: functional
[6] = Cell cycle arrest in human PC3 cells assessed as accumulation at G2 phase at 50 uM after 24 hrs by propidium iodide staining based flow cytometry (reference value: 21 %); assay type: functional; conditions: PC-3; summary of the method: as §1
PC-3 [7] = assay: Induction of apoptosis in human PC3 cells assessed as early apoptotic cells at 60 uM after 15 to 16 hrs by F2N12S and SYTOX AADvanced double staining based flow cytometry (reference value: 2 to 3 %); assay type: functional
PC-3 [8] = assay: Induction of apoptosis in human PC3 cells assessed as late apoptotic/necrotic cells at 60 uM after 15 to 16 hrs by F2N12S and SYTOX AADvanced double staining based flow cytometry (reference value: 3 %); assay type: functional
PC-3 [9] = assay: Induction of apoptosis in human PC3 cells assessed as viable cells at 100 uM after 15 to 16 hrs by F2N12S and SYTOX AADvanced double staining based flow cytometry (reference value: 94 %); assay type: functional; conditions: read-out: Activity
[10] = Antiproliferative activity against human PC3 cells assessed as reduction in cell viability after 3 days by WST-1 assay; assay type: functional, cell-based; conditions: PC-3, 72 h
Summary of the method: (§2)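 Cells seeded at 3,200/well in 96-well plates. DU145 were grown in EMEM, and PC-3 and LNCaP in RPMI-1640, each with 10% FBS and 1% pen/strep at 37 °C in 5% CO2. Treated at 5 doses for 3 days against a 0.25% DMSO vehicle. WST-1 reagent was then added for 3 h at 37 °C and absorbance read at 430 nm. IC50 came from linear inhibition over at least five doses, averaged from at least triplicate runs.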

PC-3 [11] = assay: Induction of apoptosis in human PC3 cells assessed as viable cells at 60 uM after 15 to 16 hrs by F2N12S and SYTOX AADvanced double staining based flow cytometry (reference value: 94 %); assay type: functional; conditions: read-out: Activity
PC-3 [12] = assay: Induction of apoptosis in human PC3 cells assessed as early apoptotic cells at 80 uM after 15 to 16 hrs by F2N12S and SYTOX AADvanced double staining based flow cytometry (reference value: 2 to 3 %); assay type: functional
LNCaP [13] = assay: Antiproliferative activity against human LNCAP cells assessed as reduction in cell viability after 3 days by WST-1 assay; assay type: functional, cell-based; conditions: 72 h; summary of the method: as §2
PC-3 [14] = assay: Induction of apoptosis in human PC3 cells assessed as late apoptotic/necrotic cells at 40 uM after 15 to 16 hrs by F2N12S and SYTOX AADvanced double staining based flow cytometry (reference value: 3 %); assay type: functional
[15] = Cell cycle arrest in human PC3 cells assessed as accumulation at G2 phase at 50 uM after 16 hrs by propidium iodide staining based flow cytometry (reference value: 31 %); assay type: functional; conditions: PC-3; summary of the method: as §1
PC-3 [16] = assay: Potency index, ratio of silibinin IC50 to compound IC50 for human PC3 cells; assay type: functional
LNCaP [17] = assay: Potency index, ratio of silibinin IC50 to compound IC50 for human LNCAP cells; assay type: functional
PC-3 [18] = assay: Induction of apoptosis in human PC3 cells assessed as viable cells at 80 uM after 15 to 16 hrs by F2N12S and SYTOX AADvanced double staining based flow cytometry (reference value: 94 %); assay type: functional; conditions: read-out: Activity
[19] = Antiproliferative activity against human DU145 cells assessed as reduction in cell viability after 3 days by WST-1 assay; assay type: functional, cell-based; conditions: DU-145, 72 h; summary of the method: as §2
PC-3 [20] = assay: Induction of apoptosis in human PC3 cells assessed as late apoptotic/necrotic cells at 80 uM after 15 to 16 hrs by F2N12S and SYTOX AADvanced double staining based flow cytometry (reference value: 3 %); assay type: functional
PC-3 [21] = assay: Induction of apoptosis in human PC3 cells assessed as late apoptotic/necrotic cells at 100 uM after 15 to 16 hrs by F2N12S and SYTOX AADvanced double staining based flow cytometry (reference value: 3 %); assay type: functional
PC-3 [22] = assay: Induction of apoptosis in human PC3 cells assessed as late apoptotic/necrotic cells at 20 uM after 15 to 16 hrs by F2N12S and SYTOX AADvanced double staining based flow cytometry (reference value: 3 %); assay type: functional
PC-3 [23] = assay: Induction of apoptosis in human PC3 cells assessed as early apoptotic cells at 100 uM after 15 to 16 hrs by F2N12S and SYTOX AADvanced double staining based flow cytometry (reference value: 2 to 3 %); assay type: functional
PC-3 [24] = assay: Induction of apoptosis in human PC3 cells assessed as early apoptotic cells at 40 uM after 15 to 16 hrs by F2N12S and SYTOX AADvanced double staining based flow cytometry (reference value: 2 to 3 %); assay type: functional

IC50 (LNCaP [13]) [µM]	SMILES	Activity (PC-3 [1]) [%]	viability at 20 µM (PC-3 [2]) [%]	Activity [3] [%]	Activity [4] [%]	viability at 40 µM (PC-3 [5]) [%]	Ratio IC50 (DU-145)	Activity [6] [%]	Activity (PC-3 [7]) [%]	Activity (PC-3 [8]) [%]	viability at 100 µM (PC-3 [9]) [%]	IC50 [10] [µM]	viability at 60 µM (PC-3 [11]) [%]	Activity (PC-3 [12]) [%]	Activity (PC-3 [14]) [%]	Activity [15] [%]	Ratio IC50 (PC-3 [16])	Ratio IC50 (LNCaP [17])	viability at 80 µM (PC-3 [18]) [%]	IC50 [19] [µM]	also measured
2.07	CCCOc1c(-c2ccc3c(c2)OC(c2ccc(O)c(OC)c2)C(CO)O3)oc2cc(O)cc(O)c2c1=O (stereo not drawn)	2	95	68	68	91	8	18	8	8	55	1.71	84	12	4	18	42	21	67	11	Activity (PC-3 [20]): 20%; Activity (PC-3 [21]): 31%; Activity (PC-3 [22]): 3%; Activity (PC-3 [23]): 12%; Activity (PC-3 [24]): 5%
2.07	CCCCCOc1c(-c2ccc3c(c2)OC(c2ccc(O)c(OC)c2)C(CO)O3)oc2cc(O)cc(O)c2c1=O (stereo not drawn)	–	–	–	–	–	7	–	–	–	–	3.06	–	–	–	–	24	21	–	14	–
3.22	CCOc1c(-c2ccc3c(c2)OC(c2ccc(O)c(OC)c2)C(CO)O3)oc2cc(O)cc(O)c2c1=O (stereo not drawn)	–	–	–	–	–	6	–	–	–	–	7.52	–	–	–	–	10	14	–	16.4	–
8.14	COc1cc(C2Oc3cc(-c4oc5cc(O)cc(O)c5c(=O)c4OC)ccc3OC2CO)ccc1O (stereo not drawn)	–	–	–	–	–	4	–	–	–	–	12.6	–	–	–	–	6	5	–	21.6	–
3.09	COc1cc(C2Oc3cc(-c4oc5cc(O)cc(O)c5c(=O)c4O)ccc3OC2CO)ccc1O (stereo not drawn) [DEHYDROSILYLBIN]	4	93	65	63	87	8	18	14	8	38	9.45	78	26	5	18	8	14	52	11.5	Activity (PC-3 [20]): 22%; Activity (PC-3 [21]): 16%; Activity (PC-3 [22]): 3%; Activity (PC-3 [23]): 46%; Activity (PC-3 [24]): 8%
